Published values pooled from the literature.
Compare with care: the assays were run in different laboratories.
Target: Phosphatidylinositol 4-phosphate 3-kinase C2 domain-containing subunit beta (PIK3C2B, Homo sapiens, UniProt O00750)

`F[C@@H]1CCN(c2nccc(-c3cnn4ncccc34)n2)C1` has a remaining binding of 85% (binding; 1 µM).
With `CC(C)(C)c1ccc(-c2nc(CBr)nn2-c2cccc(O)c2)cc1` the remaining binding was 60% (cell-free assay; competition with immobilised ligand; 10 µM).
The remaining binding of `C[C@@H](c1cccc(C#N)c1)n1cc(Cl)cc(C(N)=O)c1=N` is reported as 96% (cell-free assay; competition with immobilised ligand; 1 µM).
The remaining binding of `O=C(Nc1c[nH]nc1C(=O)NC1CCNCC1)c1cc(F)cc(F)c1` is reported as 100% (binding; competition with immobilised ligand; 1 µM).
For `Nc1ncc2c(n1)-c1c([nH]c3ccc(C#CC4CC4)cc13)CCCC2`, the remaining binding was 89% (binding; competition with immobilised ligand; 1 µM).
`O=S(=O)(NC1CCC(c2cc(F)ccc2F)(S(=O)(=O)c2ccc(Cl)cc2)CC1)C(F)(F)F` (stereo not drawn) has a remaining binding of 100% (cell-free assay; competition with immobilised ligand; 1 µM).
`Cc1cnc(Nc2ccc(C(=O)N3CCC(N4CCCC4)CC3)cc2)nc1-c1cc2ccccc2s1` has a remaining binding of 99% (binding; competition with immobilised ligand; 1 µM).
`CC1CCCN1c1nccc(-c2cnn3ncccc23)n1` (stereo not drawn) has a remaining binding of 100% (binding; 1 µM).
For `CCN1CCN(Cc2ccc(C(=O)Nc3ccc(C)c(Oc4ccc5c(c4)CC(=O)N5)c3)cc2C(F)(F)F)CC1`, the remaining binding was 66% (binding; competition with immobilised ligand; 1 µM).
`O=C(NCCCN1CCOCC1)c1ccc(Nc2ncc(Cl)c(-c3ccc(Cl)s3)n2)cc1` gave a remaining binding of 100% (binding; competition with immobilised ligand; 1 µM).
With `Cc1nccc(COC(=O)N2C[C@@H]3[C@@H](CNC(=O)c4ccc5[nH]nnc5c4)[C@@H]3C2)n1` the remaining binding was 97% (cell-free assay; competition with immobilised ligand; 1 µM).
With `C[C@H]1CCN(c2nccc(-c3cnn4ncccc34)n2)C1` the remaining binding was 91% (binding; 1 µM).
`C[C@H](c1ccnc(Nc2nc3ccc(-c4cc(N(C)C)ncn4)cc3[nH]2)c1)N1CCN(C(=O)CC(F)(F)F)CC1` gave a remaining binding of 97% (cell-free assay; competition with immobilised ligand; 0.1 µM).
With `Cc1cnn2ncc(-c3ccnc(N(C)C)n3)c2c1` the remaining binding was 100% (binding; 1 µM).
With `O=C(Nc1cnc(Oc2ccc(F)cc2)nc1)N1CCc2ncccc2[C@@H]1c1ccc(F)cc1` the remaining binding was 95% (cell-free assay; competition with immobilised ligand; 1 µM).
`C=CC(=O)N1CCC(C(=O)NCC(=O)N2CCN(c3nc(-c4cnc(N)nc4C(F)F)nc(N4CCOCC4)n3)CC2)CC1` has a remaining binding of 21% (binding; competition with immobilised ligand; 1 µM).
`N[C@H]1CCN(c2nccc(-c3cnn4ncccc34)n2)C1` gave a remaining binding of 100% (binding; 1 µM).
For `COc1cnc(Nc2cccc(S(N)(=O)=O)c2)nc1N1CCN(c2ccccc2)C(=O)C1`, the remaining binding was 97% (binding; competition with immobilised ligand; 1 µM).
For `COc1ncc2cc3ccccc3nc2c1C#N`, the remaining binding was 100% (cell-free assay; competition with immobilised ligand; 5 µM).
For `COCCOc1nc(-c2ccc(Cl)nc2)nc2c1CN(C(=O)c1ncn3ccccc13)CC2`, the remaining binding was 100% (cell-free assay; competition with immobilised ligand; 0.1 µM).
For `O=C(NCCCN1CCOCC1)c1ccc(Nc2nccc(-c3cc4ccccc4s3)n2)cc1`, the remaining binding was 92% (binding; competition with immobilised ligand; 1 µM).
The remaining binding of `CC1=C(C#N)C(c2ccc3c(c2)c(NC(=O)c2ccccc2C)nn3C)C(C#N)=C(C)N1` is reported as 76% (cell-free assay; competition with immobilised ligand; 1 µM).
`CN(C)c1ncc(F)c(-c2cnn3ncccc23)n1` gave a remaining binding of 76% (binding; 1 µM).
For `CNC(=O)[C@@H]1CC[C@@H](n2c(-c3ccc4cnccc4c3)nc3ccc(C(=O)NCc4cccc(C(N)=O)c4)cc32)C1`, the remaining binding was 100% (binding; competition with immobilised ligand; 1 µM).
